MT1-MMP act inh: blockers of MT1-MMP proenzyme processing, primary screen, HT1080 RFP-PRO-GFP cells, GFP/RFP fluorescence | Matrix metalloproteinase-14 (Homo sapiens), P50281 | AID 651647, 2012 | GFP/RFP ratio fluorescence, overnight; percent of plate control window, DMSO zero | GFP/RFP ratio change, % at 20 µM | actives 0.061% (n = 360,000);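 active = GFP/RFP ratio change of at least 30% with cell ATP level not reduced by more than half and red fluorescence within 50% of control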
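Assay system: RFP-PRO-GFP reporter HT1080 cells; read-out basis: GFP/RFP fluorescence ratio; benchmarks: DMSO wells and RFP-L50D-GFP cells; doses: 20 µM single dose, 1% DMSO; schedule: overnight cell settling, then overnight compound exposure, 37 °C, 5% CO2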
SKN-1 inh: suppressors of acrylamide-induced Pgst-4::GFP reporter in worms, primary screen, SKN-1 inhibitor project, whole organism, uHTS, GFP/RFP fluorescence ratio, strain VP596 | C. elegans VP596 Pgst-4::GFP/RFP ratio, 24 h | inhibition, % at 21.8 µM | actives 0.49% (n = 360,000) | AID 624304, 2012;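 active = interference check ratio from 0.5 to 1.5 plus GFP to RFP signal ratio inhibition reaching or exceeding a fixed threshold, cut at about 30% in these data, passing the limit was not always enough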
Tb MetRS inh: T. brucei MetRS inhibitors, primary screen, biochemical, luminescence | methionyl-tRNA synthetase (Trypanosoma brucei brucei) | purified T. brucei MetRS, ATP depletion, Kinase-Glo luminescence | inhibition, % at 11.9 µM | actives 0.4% (n = 360,000) | AID 624268, 2012;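 active = inhibition above a per-plate cutoff of the control wells' mean inhibition plus 3 SD, cut at about 5.5% in these data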;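 also: 0% = DMSO wells median and 100% = median of wells with control inhibitor compound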
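Test system – parasite MetRS enzyme · Reagent – substrates ATP, L-methionine and bulk Escherichia coli tRNA · Doses – 11.9 µM compound single dose, 0.9% DMSO · Times – 15 min enzyme-compound preincubation, 2 h reaction, 10 min detection, 25 °C · Signal – Kinase-Glo luminescence, ATP depletion format · Controls – DMSO-only wells as low control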
Arr AP2 block: inhibitors of beta-arrestin/AP2 binding, primary screen, biochemical, GPCR trafficking, flow cytometry. FITC-arrestin peptide / GST-AP2 beads; AP2 beta2 appendage carries R879A mutation. actives 0.31% (n = 340,000). inhibition, % at 10 µM. beta-arrestin 1 C-terminal peptide binding to AP2 beta2-adaptin appendage (human);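 active = inhibition above a set limit, near 3 SD of compounds lacking own fluorescence, cut at about 54% in these data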;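 also: plate controls were DMSO wells for no effect and 5 µM unlabelled arrestin peptide for full effect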
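test system = AP2 appendage R879A on GSH beads | buffer or medium = PBS plus Tween 20 (0.05%) and BSA (0.1%) | incubation = 12 min plus 1 h, RT | detection = bead flow cytometry, FITC channel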
Rin1 Abl inh: inhibitors of Rin1-Abl protein binding, primary screen, biochemical, TR-FRET; Tyrosine-protein kinase ABL1 (Homo sapiens) + Ras and Rab interactor 1 (Homo sapiens), …; inhibition, % at 7.35 µM; AID 588664, 2011; actives 0.4% (n = 360,000); in the data active = inhibition above about 5%, passing the limit was not always enough
Target sequence (P00519 whole entry, looked up): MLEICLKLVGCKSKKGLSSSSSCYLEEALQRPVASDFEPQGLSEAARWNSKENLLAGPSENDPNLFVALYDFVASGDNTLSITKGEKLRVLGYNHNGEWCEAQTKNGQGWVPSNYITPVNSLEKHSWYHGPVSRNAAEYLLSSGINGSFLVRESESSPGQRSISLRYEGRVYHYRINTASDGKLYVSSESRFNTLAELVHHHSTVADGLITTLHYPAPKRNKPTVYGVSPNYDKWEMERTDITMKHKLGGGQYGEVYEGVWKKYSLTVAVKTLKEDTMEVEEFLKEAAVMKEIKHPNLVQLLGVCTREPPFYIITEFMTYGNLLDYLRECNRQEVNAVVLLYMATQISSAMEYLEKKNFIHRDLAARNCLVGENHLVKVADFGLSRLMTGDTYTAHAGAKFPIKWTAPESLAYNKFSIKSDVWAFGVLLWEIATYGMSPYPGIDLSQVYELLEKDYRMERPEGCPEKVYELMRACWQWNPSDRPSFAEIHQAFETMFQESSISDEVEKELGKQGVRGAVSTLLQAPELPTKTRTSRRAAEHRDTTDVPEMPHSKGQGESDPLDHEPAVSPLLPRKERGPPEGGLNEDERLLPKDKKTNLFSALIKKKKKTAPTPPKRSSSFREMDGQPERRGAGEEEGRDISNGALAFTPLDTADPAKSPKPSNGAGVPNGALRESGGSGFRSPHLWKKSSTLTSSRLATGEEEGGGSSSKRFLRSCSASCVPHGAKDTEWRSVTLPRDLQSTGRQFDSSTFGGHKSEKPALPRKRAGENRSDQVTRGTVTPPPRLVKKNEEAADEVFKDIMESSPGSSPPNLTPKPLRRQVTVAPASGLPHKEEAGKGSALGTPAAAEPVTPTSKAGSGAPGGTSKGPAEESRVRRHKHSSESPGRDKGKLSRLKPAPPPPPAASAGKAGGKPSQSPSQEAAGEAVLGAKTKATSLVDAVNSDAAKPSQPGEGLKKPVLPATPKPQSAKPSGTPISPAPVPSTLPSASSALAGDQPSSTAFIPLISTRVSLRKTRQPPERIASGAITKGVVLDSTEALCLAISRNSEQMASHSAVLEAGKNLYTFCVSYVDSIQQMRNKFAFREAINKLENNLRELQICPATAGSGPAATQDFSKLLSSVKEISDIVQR
Target sequence (Q13671 whole entry, looked up): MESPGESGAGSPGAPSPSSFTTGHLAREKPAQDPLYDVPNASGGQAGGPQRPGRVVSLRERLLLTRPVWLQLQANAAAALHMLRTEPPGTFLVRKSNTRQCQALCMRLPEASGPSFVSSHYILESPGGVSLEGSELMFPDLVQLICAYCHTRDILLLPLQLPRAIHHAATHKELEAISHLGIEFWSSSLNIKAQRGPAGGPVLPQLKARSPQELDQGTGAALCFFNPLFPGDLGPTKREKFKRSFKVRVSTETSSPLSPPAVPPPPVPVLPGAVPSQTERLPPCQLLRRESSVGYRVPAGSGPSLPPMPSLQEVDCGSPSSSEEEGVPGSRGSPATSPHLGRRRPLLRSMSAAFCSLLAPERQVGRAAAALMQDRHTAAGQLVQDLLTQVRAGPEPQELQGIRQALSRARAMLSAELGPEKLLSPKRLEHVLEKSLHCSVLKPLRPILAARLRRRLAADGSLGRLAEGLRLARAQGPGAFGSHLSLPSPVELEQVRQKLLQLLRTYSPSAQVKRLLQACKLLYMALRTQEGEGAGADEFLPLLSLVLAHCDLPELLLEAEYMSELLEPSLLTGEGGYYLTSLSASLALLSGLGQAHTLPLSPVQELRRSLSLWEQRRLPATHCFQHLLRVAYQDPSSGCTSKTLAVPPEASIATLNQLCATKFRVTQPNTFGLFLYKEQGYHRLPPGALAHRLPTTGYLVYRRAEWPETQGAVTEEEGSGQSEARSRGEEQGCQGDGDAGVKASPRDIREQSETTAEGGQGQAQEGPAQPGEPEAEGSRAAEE
Rin1-Abl confirm: Rin1-Abl binding inhibitor retest, confirmation, biochemical, TR-FRET. inhibition, % at 7.35 µM. AID 602124, 2011. actives 49% (n = 1,300). shares compounds with Rin1 Abl inh. purified proteins
GFP quench-1: GFP fluorescence inhibitors and quenchers, artefact control for Rin1-Abl interaction inhibitor project, biochemical | shares compounds with Rin1 Abl inh | actives 8.5% (n = 1,300) | inhibition, % at 6.75 µM | inhibitors/quenchers counterscreen | AID 602125, 2011;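 also: ABL1-eGFP fusion protein alone without its partner RIN1-SBP; 0% = protein with vehicle and 100% = wells lacking protein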
GFP quench dose: GFP fluorescence inhibitors and quenchers, dose response, artefact control for Rin1-Abl interaction inhibitor project, biochemical | GFP fluorescence interference/quenching counterscreen | IC50, µM | AID 602182, 2012 | shares compounds with Rin1 Abl inh | 230 tested, under 10 active; call rule not given here;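 also: ABL1-eGFP fusion protein alone without its RIN1 binding partner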
GFP quench-2: GFP fluorescence inhibitors and quenchers, late-stage follow-up, artefact control for Rin1-Abl interaction inhibitor project, biochemical, dose response. IC50, µM. 25 tested, under 10 active. GFP fluorescence quenching counterscreen. shares compounds with Rin1 Abl inh; call rule not given here
* marks the source's active call; other numbers are inactive results; x = no result shown. Hits are enriched below; roughly 1.6% of the tested compounds scored in any of these assays. Rule as the data show it, unless noted: active = inhibition above about 6.5%; inactive = the rest.

SMILES	MT1-MMP act inh	SKN-1 inh	Tb MetRS inh	Arr AP2 block	Rin1 Abl inh	Rin1-Abl confirm	GFP quench-1	others
O=C1Cc2cccc(=O)c(O)c2C(=O)O1	1.4	1.4	-0.1	x	8.2*	9.6*	5.2
COc1ncccc1-c1cc2nc(NCCNC(C)=O)n(C)c(=O)c2s1	7.3	14.6	-0.3	x	-2.6	x	x
O=C(Nc1ccn([C@H]2CC[C@@H](CO)O2)c(=O)n1)c1ccccc1	0.2	4.9	-1.1	7.2	24.0*	22.0*	-1.5	GFP quench dose=>67.5
O=C(COc1ccccc1C(=O)N/N=C\c1ccc(O)c(O)c1)N/N=C/c1ccc(O)c(O)c1	-2.6	6.6	3.2	21.7	27.9*	38.1*	11.6*
COc1ccc(N2C[C@H](CSC)[C@@H](CC(=O)Nc3ccccc3)C2=O)cc1	0.1	7.3	-2.6	x	2.1	x	x
O=C(NC(NC(=S)Nc1ccccc1C(=O)O)C(Cl)(Cl)Cl)c1ccco1 (stereo not given)	2.6	-9.4	-1.8	0.8	7.0*	0.4	1.3
Cc1cc(NC(=O)C2CCCCC2)n(-c2nc3ccccc3[nH]2)n1	-3.8	-11.6	-0.7	-3.9	-1.1	x	x
Cn1cc(SCC(=O)Nc2nc3ccccc3s2)c2ccccc21	3.7	-2.2	-2.4	0.4	7.0*	-2.1	2.1
CC1(C(=O)Nc2ccccc2)Cc2c(-c3cccc(C(N)=O)c3)ccnc2O1 (stereo not given)	4.6	11.2	-0.3	x	14.0*	14.8*	-1.4
CC1(Cc2ccc(C(F)(F)F)o2)C(=O)Nc2ccc(-c3cccc(C(F)(F)F)c3)cc21 (stereo not given)	-1.2	33.7	0.6	x	-1.4	x	x
COc1cccc(C(NC(C)=O)c2ccc3cccnc3c2O)c1 (stereo not given)	3.9	7.7	-1.6	16.5	6.7*	9.6*	1.9
O=C(CN1C2=NCCN2c2ccccc21)c1ccc2c(c1)OCO2	-3.8	3.4	0.7	12.1	2.1	x	x
Cc1cccc(OCc2nnc3n2CCCCC3)c1	-2.1	-0.5	-1.0	10.0	8.0*	-2.4	-1.9
COc1ccc(Cl)cc1NS(=O)(=O)c1c(C)[nH]c(C)c1C(=O)N1CCCCC1	2.0	-3.9	0.6	32.0	5.8	x	x
CCC1Cc2[nH][nH]c(=O)c2C(CC)O1 (stereo not given)	-2.5	10.6	-1.1	x	x	x	x
O=C(Nc1ccc2c(c1)OCCO2)C1C(c2ccccc2)=Nc2ccccc2N1C(=O)c1cccnc1 (stereo not given)	4.5	11.5	-0.3	x	x	x	x
COc1ccc(-c2oc3c(c2-c2cnc(OC)nc2)C(O)CC3)cc1 (stereo not given)	3.1	-15.9	-2.1	x	x	x	x
O=C1N(c2ccc(Cl)cc2)C(c2ccccc2)N2CCCN12 (stereo not given)	-0.3	2.5	-0.8	-22.4	8.3*	11.6*	-0.3
CC(=O)NC(c1ccc(C)cc1)c1cc(Cl)c2cccnc2c1O (stereo not given)	-4.7	0.3	-1.4	-3.8	7.0*	6.1	2.1
Cc1[nH]c2ccc(C(=O)N3CCN(c4ccccc4Cl)CC3)cc2c1C	0.7	5.3	-0.3	13.4	-1.2	x	x
COc1ccc(Nc2nc(-c3cccc([N+](=O)[O-])c3)nc3ccccc23)cc1	-0.5	10.4	-1.3	0.5	5.7*	-1.2	-0.3
Nc1nc(N2CCN(C(=O)c3ccco3)CC2)nc2ccccc12	3.2	7.7	-0.2	20.7	8.7*	3.5	-0.1
CC(C)c1ccc(C(=O)CN2C(=O)NC3(CCc4ccccc43)C2=O)cc1 (stereo not given)	7.3	9.8	0.0	-9.9	6.3	x	x
COC(=O)c1ccc(Cl)c(NC(=O)CN(c2ccc3c(c2)OCO3)S(C)(=O)=O)c1	0.8	-5.3	-0.3	6.4	-1.8	x	x
CC(=O)c1ccc2c(c1)N(Cc1ccccc1)C(=O)C(C)S2 (stereo not given)	-0.4	-0.6	-0.3	x	-2.5	x	x
SMILES	MT1-MMP act inh	SKN-1 inh	Tb MetRS inh	Arr AP2 block	Rin1 Abl inh	Rin1-Abl confirm	GFP quench-1	others
COc1cc(CN2C[C@@H](CO)O[C@@H](n3cnc4c(NCc5ccc(F)cc5)ncnc43)C2)cc(OC)c1OC	7.7	-18.2	-0.3	x	10.9*	6.5*	-3.3
CC(C)(C)OC(=O)N1CCC(C(=O)Nc2ccc(C(=O)N3CCCCC3)cc2)CC1	5.6	-0.8	0.3	-1.8	24.9*	16.8*	-0.1	GFP quench dose=>67.6
CCCCCCSc1ccc([C@@H]2[C@H]3C(=O)N(C)C(=O)[C@H]3[C@]3(C(=O)OC)CCCCN23)cc1	-11.0	-10.5	-0.1	-1.5	10.3*	-1.6	-0.8
O=C(CCNC(=O)c1ccc(Br)cc1)NCc1ccncc1	5.0	-0.4	0.0	15.7	10.4*	3.3	0.7
C[C@H](CO)N1C[C@H](C)[C@@H](CN(C)Cc2ccc(Cl)c(Cl)c2)Oc2c(NC(=O)c3ccncc3)cccc2C1=O	-4.7	2.5	-0.3	0.3	12.8*	8.7*	0.6
O=C(Cc1ccc(NC(=O)C2CCN(C(=O)C3CCCC3)CC2)cc1)Nc1ccc(C(=O)N2CCOCC2)cc1	1.8	-8.1	-0.5	-14.8	66.6*	70.0*	-0.6	GFP quench dose=>67.5;GFP quench-2=>67.5
CCN(CC)S(=O)(=O)c1cccc(NC(=O)CSc2nc3ccccc3[nH]2)c1	-0.5	1.1	2.2	-0.1	3.2	x	x
COc1ccc(CCN2C(=O)CSCC2(C)C(=O)Nc2ccc3c(c2)OCCO3)cc1OC (stereo not given)	1.7	3.5	-0.1	x	x	x	x
CC(C)C(=O)N1C2CCC1CC(O)(c1ccc(F)cc1)C2 (stereo not given)	0.5	-2.7	0.2	1.2	7.0*	0.9	0.9
O=S(=O)(c1ccc(Cl)cc1)N1CCC2(CC1)OCCO2	-4.8	-13.5	-0.1	15.8	12.4*	0.2	-1.9

Source: PubChem BioAssay
